Test results published in ChEMBL document CHEMBL1140193, “Synthesis and anti-inflammatory evaluation of methylene bridged benzofuranyl imidazo[2,1-b][1,3,4]thiadiazoles” (Eur J Med Chem, 2008).

How the values were obtained:
Rattus norvegicus [1] = test: Antiinflammatory activity in Wistar albino rat assessed as inhibition of carrageenan-induced paw oedema at 100 mg/kg, po measured 3 hrs after carrageenan challenge; format: functional
In short: (§1)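 Albino rats, 6 per group, dosed orally at 100 mg kg^-1; ibuprofen 100 mg kg^-1 as standard. One hour after dosing, 0.1 ml of 1% carrageenan with 2% gum acacia in normal saline injected subplantar into the right hind paw. Paw volume measured by plethysmometer; % inhibition versus control calculated. One-way ANOVA with Dunnett's t test.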

Rattus norvegicus [2] = test: Antiinflammatory activity in Wistar albino rat assessed as inhibition of carrageenan-induced paw oedema at 100 mg/kg, po measured 0.5 hrs after carrageenan challenge; format: functional; in short: as §1
Rattus norvegicus [3] = test: Analgesic activity in Wistar albino rat […] assessed as reaction time for tail withdrawal at 100 mg/kg, po after 60 mins by tail flick method; format: functional
In short: (§2)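 Rat tail-flick test: latency for the rat to withdraw its tail from hot water at 55 ± 0.5 °C. Drugs given orally. Reaction time in seconds read at 60, 90, 120 and 300 min after dosing. Treated animals compared with control and with a nimesulide standard. Wistar albino rats, 150-200 g, either sex; food withdrawn 12 h before and during testing.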

Rattus norvegicus [4] = test: Analgesic activity in Wistar albino rat […] assessed as reaction time for tail withdrawal at 100 mg/kg, po after 120 mins by tail flick method; format: functional; in short: as §2
Rattus norvegicus [5] = test: Antiinflammatory activity in Wistar albino rat assessed as inhibition of carrageenan-induced paw oedema at 100 mg/kg, po measured 4 hrs after carrageenan challenge; format: functional; in short: as §1
Rattus norvegicus [6] = test: Antiinflammatory activity in Wistar albino rat assessed as inhibition of carrageenan-induced paw oedema at 100 mg/kg, po measured 1 hr after carrageenan challenge; format: functional; in short: as §1
Rattus norvegicus [7] = test: Toxicity in Wistar albino rat assessed as mortality up to 3 g/kg, po after 24 hrs; format: organism-based; settings: in vivo, 3000 mg/kg
In short: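 Albino rats of either sex, six per group, dosed orally from 100 up to 3000 mg kg^-1 body weight. Animals were watched continuously for 8 h for signs of acute toxicity such as altered motor activity, ataxia, tremors, convulsions, sedation and lacrimation, and were checked for mortality over a 24 h period. Food was withheld for 12 h before dosing.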

Rattus norvegicus [8] = test: Toxicity in Wistar albino rat assessed as induction of gastric ulceration up to 3 g/kg, po after 8 hrs; format: organism-based, Stomach; settings: in vivo, 3000 mg/kg
In short: (§3)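 Acute toxicity: albino rats of either sex in groups of six, oral doses from 100 up to 3000 mg kg^-1. Rats observed continuously for 8 h for changes in motor activity, ataxia, tremors, convulsions, sedation and lacrimation. Ulceration and haemorrhagic spots also inspected.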

Rattus norvegicus [9] = test: Toxicity in Wistar albino rat assessed as effect on motor activity up to 3 g/kg, po after 8 hrs; format: organism-based; settings: in vivo, 3000 mg/kg; in short: as §3
Rattus norvegicus [10] = test: Analgesic activity in Wistar albino rat […] assessed as increase in reaction time for tail withdrawal at 100 mg/kg, po after 300 mins by tail flick method; format: functional; in short: as §2
Rattus norvegicus [11] = test: Antiinflammatory activity in Wistar albino rat assessed as inhibition of carrageenan-induced paw oedema at 100 mg/kg, po measured 2 hrs after carrageenan challenge; format: functional; in short: as §1
Rattus norvegicus [12] = test: Analgesic activity in Wistar albino rat […] assessed as increase in reaction time for tail withdrawal at 100 mg/kg, po after 180 mins by tail flick method; format: functional
Rattus norvegicus [13] = test: Antiinflammatory activity in Wistar albino rat assessed as inhibition of carrageenan-induced paw oedema at 100 mg/kg, po measured 5 hrs after carrageenan challenge; format: functional; in short: as §1
Rattus norvegicus [14] = test: Toxicity in Wistar albino rat assessed as induction of convulsions and tremors up to 3 g/kg, po after 8 hrs; format: organism-based; settings: in vivo, 3000 mg/kg; in short: as §3
Rattus norvegicus [15] = test: Analgesic activity in Wistar albino rat […] assessed as reaction time for tail withdrawal at 100 mg/kg, po after 180 mins by tail flick method; format: functional
Rattus norvegicus [16] = test: Analgesic activity in Wistar albino rat […] assessed as reaction time for tail withdrawal at 100 mg/kg, po after 300 mins by tail flick method; format: functional; in short: as §2
Rattus norvegicus [17] = test: Toxicity in Wistar albino rat assessed as induction of sedation up to 3 g/kg, po after 8 hrs; format: organism-based; settings: in vivo, 3000 mg/kg; in short: as §3
Rattus norvegicus [18] = test: Analgesic activity in Wistar albino rat […] assessed as reaction time for tail withdrawal at 100 mg/kg, po after 30 mins by tail flick method; format: functional
Rattus norvegicus [19] = test: Toxicity in Wistar albino rat assessed as induction of haemorrhagic spots up to 3 g/kg, po after 8 hrs; format: organism-based; settings: in vivo, 3000 mg/kg; in short: as §3

Row | Compound | inhibition in vivo at 100 mg/kg (Rattus norvegicus [1]) [%] | inhibition in vivo at 100 mg/kg (Rattus norvegicus [2]) [%] | Activity (Rattus norvegicus [3]) [s] | Activity (Rattus norvegicus [4]) [s] | inhibition in vivo at 100 mg/kg (Rattus norvegicus [5]) [%] | inhibition in vivo at 100 mg/kg (Rattus norvegicus [6]) [%] | Activity (Rattus norvegicus [7]) | Activity (Rattus norvegicus [8]) | Activity (Rattus norvegicus [9]) | Activity (Rattus norvegicus [10]) [%] | inhibition in vivo at 100 mg/kg (Rattus norvegicus [11]) [%] | Activity (Rattus norvegicus [12]) [%] | inhibition in vivo at 100 mg/kg (Rattus norvegicus [13]) [%] | Activity (Rattus norvegicus [14]) | Activity (Rattus norvegicus [15]) [s] | Activity (Rattus norvegicus [16]) [s] | Activity (Rattus norvegicus [17]) | Activity (Rattus norvegicus [18]) [s] | Activity (Rattus norvegicus [19])
1 | Cc1ccc2c(Cc3nn4c(C#N)c(-c5ccc(Cl)cc5)nc4s3)coc2c1 | 43.4 | 4.77 | 4.067 | 6.617 | 51.2 | 13.4 | Non-toxic | Non-toxic | Non-toxic | 167.12 | 28 | 207.49 | 53.5 | Non-toxic | 8.25 | 7.167 | Non-toxic | 3.7 | Non-toxic
2 | Cc1ccc2c(Cc3nn4c(CO)c(-c5ccc(Br)cc5)nc4s3)coc2c1 | 36.6 | 2.38 | 4.583 | 5.917 | 44.9 | 7.2 | Non-toxic | Non-toxic | Non-toxic | 126.12 | 13.1 | 177.3 | 47.3 | Non-toxic | 7.4 | 6.067 | Non-toxic | 3.667 | Non-toxic
3 | Cc1ccc2c(Cc3nn4c(/C=N/O)c(-c5ccc(Cl)cc5)nc4s3)coc2c1 | 10 | 6 | 2.667 | 2.633 | 11.1 | 5.19 | Non-toxic | Non-toxic | Non-toxic | -3.09 | 11.2 | 1.26 | 31 | Non-toxic | 2.717 | 2.6 | Non-toxic | 2.483 | Non-toxic
